Assay results from EPA's CvTdb concentration-time database.
Values belong to the molecule of their own block, whether it stands above or below them.

Legend:
Mouse = experiment: concentration in plasma after dosing; details: 3 h; dosed: 2-Hydroxy-4-methoxybenzophenone; 250 mg/kg; oral; Male; B6C3F1
Rat [1] = experiment: concentration in plasma after dosing; details: 6 h; dosed: 2-Hydroxy-4-methoxybenzophenone; 500 mg/kg; oral; Male; F344
Rat [2] = experiment: concentration in plasma after dosing; details: dosed: Nitrite, 20 mg/kg, iv, Male, F344
Rat [3] = experiment: concentration in liver after dosing; details: 528 h; dosed: Perfluorooctanoic acid; 12 mg/kg; oral; Male; Harlan Sprague Dawley
Rat [4] = experiment: concentration in plasma after dosing; details: dosed: 678-39-7, 40 mg/kg, iv, Female, Harlan Sprague-Dawley
Rat [5] = experiment: concentration in liver after dosing; details: 6 h; dosed: Fluorotelomer alcohol 8+2; 80 mg/kg; oral; Female; Harlan Sprague Dawley
Rat [6] = experiment: concentration in brain after dosing; details: 6 h; dosed: Perfluorooctanoic acid; 12 mg/kg; oral; Male; Harlan Sprague Dawley
Rat [7] = experiment: concentration in liver after dosing; details: 12 h; dosed: Fluorotelomer alcohol 8+2; 24 mg/kg; oral; Male; Harlan Sprague Dawley
Rat [8] = experiment: concentration in plasma after dosing; details: 192 h; dosed: 678-39-7; 12 mg/kg; iv; Male; F344
Rat [9] = experiment: concentration in liver after dosing; details: 24 h; dosed: Perfluorooctanoic acid; 80 mg/kg; oral; Female; Harlan Sprague Dawley
Rat [10] = experiment: concentration in brain after dosing; details: 24 h; dosed: Perfluorooctanoic acid; 12 mg/kg; oral; Male; Harlan Sprague Dawley
Rat [11] = experiment: concentration in plasma after dosing; details: 1 h; dosed: Potassium Perfluorobutane Sulfonate; 4 mg/kg; iv; Female; Harlan Sprague-Dawley
Rat [12] = experiment: concentration in kidney after dosing; details: 3 h; dosed: Potassium Perfluorobutane Sulfonate; 20 mg/kg; oral; Female; Harlan Sprague Dawley
Rat [13] = experiment: concentration in plasma after dosing; details: dosed: Potassium Perfluorobutane Sulfonate, 4 mg/kg, oral, Male, Harlan Sprague Dawley
Rat [14] = experiment: concentration in plasma after dosing; details: dosed: Potassium Perfluorobutane Sulfonate, 4 mg/kg, iv, Male, F344
Rat [15] = experiment: concentration in brain after dosing; details: 0.5 h; dosed: Potassium Perfluorobutane Sulfonate; 20 mg/kg; oral; Female; Harlan Sprague Dawley
rat [16] = experiment: concentration in blood after dosing; negative times count back from the end of exposure; details: dosed: methanol, inhalation, duration: 6 hr, male
human [17] = experiment: concentration in urine after dosing; negative times count back from the end of exposure; details: dosed: methanol, inhalation, duration: 8 hr
Summary of the method: (§1)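 Concentration-versus-time or amount-versus-time points were compiled from published in vivo toxicokinetic studies and from two structured collections. The studies were found by PubMed searching, classifier screening and manual review. Points were mostly digitised from plot screenshots with WebPlotDigitizer, otherwise copied from tables, and kept in the reported units. Dose, route, subject details and medium were curated by hand from each paper, and sampling and analytical methods follow each source and were often unreported.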

human [18] = experiment: concentration in expired air after dosing; details: dosed: methyl tert-butyl ether, 15 mg, oral, male
Summary of the method: as §1

concentration in plasma (Rat [2]; 2 min): 14300 ng/mL
concentration in plasma (Rat [2]; 0.75 h): 3400 ng/mL
SMILES: O=N[O-] [Nitrite]

concentration in blood (rat [16]; 0.4288 h, 200 ppm, CDF(F344)/CrlBR): 2410 ng/mL
concentration in blood (rat [16]; 0.9278 h, 200 ppm, CDF(F344)/CrlBR): 2010 ng/mL
concentration in blood (rat [16]; 1.006 h, 2000 ppm, Fischer-344): 83800 ng/mL
concentration in blood (rat [16]; 1.926 h, 200 ppm, CDF(F344)/CrlBR): 1400 ng/mL
concentration in blood (rat [16]; 2.976 h, 2000 ppm, Fischer-344): 53300 ng/mL
concentration in blood (rat [16]; 2.996 h, 200 ppm, CDF(F344)/CrlBR): 1200 ng/mL
concentration in blood (rat [16]; 4.511 h, 200 ppm, CDF(F344)/CrlBR): 1510 ng/mL
concentration in blood (rat [16]; 5.974 h, 2000 ppm, Fischer-344): 16700 ng/mL
concentration in blood (rat [16]; 8.995 h, 2000 ppm, Fischer-344): 702 ng/mL
concentration in blood (rat [16]; 11.92 h, 2000 ppm, Fischer-344): 702 ng/mL
concentration in blood (rat [16]; -206 s, 2000 ppm, Fischer-344, during exposure): 80600 ng/mL
concentration in blood (rat [16]; -0.07 h, 200 ppm, CDF(F344)/CrlBR, during exposure): 3510 ng/mL
concentration in blood (rat [16]; -3.047 h, 200 ppm, CDF(F344)/CrlBR, during exposure): 3110 ng/mL
concentration in blood (rat [16]; -3.08 h, 2000 ppm, Fischer-344, during exposure): 59900 ng/mL
concentration in blood (rat [16]; -5.115 h, 200 ppm, CDF(F344)/CrlBR, during exposure): 4520 ng/mL
concentration in blood (rat [16]; -5.151 h, 2000 ppm, Fischer-344, during exposure): 24300 ng/mL
concentration in blood (rat [16]; -5.613 h, 2000 ppm, Fischer-344, during exposure): 18900 ng/mL
concentration in blood (rat [16]; -5.615 h, 200 ppm, CDF(F344)/CrlBR, during exposure): 1400 ng/mL
concentration in urine (human [17]; 0 h, 78 ppm): 3490 ng/mL
concentration in urine (human [17]; 0 h, 158 ppm): 6700 ng/mL
concentration in urine (human [17]; 0 h, 231 ppm): 9600 ng/mL
concentration in urine (human [17]; 53 s, 300 mg/m^3, male): 9620 ng/mL
concentration in urine (human [17]; 65 s, 205 mg/m^3, male): 6690 ng/mL
concentration in urine (human [17]; 67 s, 102 mg/m^3, male): 3420 ng/mL
concentration in urine (human [17]; 1.997 h, 300 mg/m^3, male): 7640 ng/mL
concentration in urine (human [17]; 2 h, 78 ppm): 2290 ng/mL
concentration in urine (human [17]; 2 h, 158 ppm): 5240 ng/mL
concentration in urine (human [17]; 2 h, 231 ppm): 7600 ng/mL
concentration in urine (human [17]; 2.005 h, 205 mg/m^3, male): 5340 ng/mL
concentration in urine (human [17]; 2.035 h, 102 mg/m^3, male): 2420 ng/mL
concentration in urine (human [17]; 3.995 h, 300 mg/m^3, male): 4350 ng/mL
concentration in urine (human [17]; 4 h, 102 mg/m^3, male): 1630 ng/mL
concentration in urine (human [17]; 4 h, 78 ppm): 1770 ng/mL
concentration in urine (human [17]; 4 h, 158 ppm): 2690 ng/mL
concentration in urine (human [17]; 4 h, 231 ppm): 4360 ng/mL
concentration in urine (human [17]; 4.036 h, 205 mg/m^3, male): 2760 ng/mL
concentration in urine (human [17]; 5.995 h, 102 mg/m^3, male): 1360 ng/mL
concentration in urine (human [17]; 6 h, 78 ppm): 1470 ng/mL
concentration in urine (human [17]; 6 h, 158 ppm): 1830 ng/mL
concentration in urine (human [17]; 6 h, 231 ppm): 2400 ng/mL
concentration in urine (human [17]; 6.026 h, 205 mg/m^3, male): 1810 ng/mL
concentration in urine (human [17]; 6.031 h, 300 mg/m^3, male): 2430 ng/mL
concentration in urine (human [17]; 10.88 h, 205 mg/m^3, male): 1280 ng/mL
concentration in urine (human [17]; 10.91 h, 102 mg/m^3, male): 1090 ng/mL
concentration in urine (human [17]; 10.94 h, 300 mg/m^3, male): 1480 ng/mL
concentration in urine (human [17]; 11 h, 78 ppm): 1140 ng/mL
concentration in urine (human [17]; 11 h, 158 ppm): 1360 ng/mL
concentration in urine (human [17]; 11 h, 231 ppm): 1660 ng/mL
concentration in urine (human [17]; 15.5 h, 231 ppm): 1030 ng/mL
concentration in urine (human [17]; 15.71 h, 205 mg/m^3, male): 1140 ng/mL
concentration in urine (human [17]; -1.981 h, 102 mg/m^3, male, during exposure): 3130 ng/mL
concentration in urine (human [17]; -1.993 h, 300 mg/m^3, male, during exposure): 8430 ng/mL
concentration in urine (human [17]; -2 h, 78 ppm, during exposure): 3090 ng/mL
concentration in urine (human [17]; -2 h, 158 ppm, during exposure): 5920 ng/mL
concentration in urine (human [17]; -2 h, 231 ppm, during exposure): 8400 ng/mL
concentration in urine (human [17]; -2.068 h, 205 mg/m^3, male, during exposure): 5830 ng/mL
concentration in urine (human [17]; -3.984 h, 102 mg/m^3, male, during exposure): 2500 ng/mL
concentration in urine (human [17]; -4 h, 78 ppm, during exposure): 2390 ng/mL
concentration in urine (human [17]; -4 h, 158 ppm, during exposure): 4820 ng/mL
concentration in urine (human [17]; -4 h, 231 ppm, during exposure): 6830 ng/mL
concentration in urine (human [17]; -4.031 h, 300 mg/m^3, male, during exposure): 6790 ng/mL
concentration in urine (human [17]; -4.073 h, 205 mg/m^3, male, during exposure): 4890 ng/mL
concentration in urine (human [17]; -5.962 h, 102 mg/m^3, male, during exposure): 1700 ng/mL
concentration in urine (human [17]; -5.977 h, 205 mg/m^3, male, during exposure): 3090 ng/mL
concentration in urine (human [17]; -6 h, 78 ppm, during exposure): 1750 ng/mL
concentration in urine (human [17]; -6 h, 158 ppm, during exposure): 3090 ng/mL
concentration in urine (human [17]; -6 h, 231 ppm, during exposure): 4340 ng/mL
concentration in urine (human [17]; -6.075 h, 300 mg/m^3, male, during exposure): 4350 ng/mL
concentration in urine (human [17]; -7.832 h, 102 mg/m^3, male, during exposure): 802 ng/mL
concentration in urine (human [17]; -7.832 h, 205 mg/m^3, male, during exposure): 802 ng/mL
concentration in urine (human [17]; -7.859 h, 300 mg/m^3, male, during exposure): 802 ng/mL
concentration in urine (human [17]; -8 h, 78 ppm, during exposure): 572 ng/mL
concentration in urine (human [17]; -8 h, 158 ppm, during exposure): 1030 ng/mL
concentration in urine (human [17]; -8 h, 231 ppm, during exposure): 1340 ng/mL
SMILES: CO [methanol]

concentration in expired air (human [18]; 0.163 h): 1.334 nM
concentration in expired air (human [18]; 0.3286 h): 2.062 nM
concentration in expired air (human [18]; 0.5019 h): 2.062 nM
concentration in expired air (human [18]; 0.6649 h): 2.197 nM
concentration in expired air (human [18]; 0.8305 h): 1.982 nM
concentration in expired air (human [18]; 0.9909 h): 1.774 nM
concentration in expired air (human [18]; 1.501 h): 1.665 nM
concentration in expired air (human [18]; 1.995 h): 1.562 nM
concentration in expired air (human [18]; 2.994 h): 1.49 nM
concentration in expired air (human [18]; 3.99 h): 1.323 nM
concentration in expired air (human [18]; 4.991 h): 1.366 nM
concentration in expired air (human [18]; 5.99 h): 1.242 nM
SMILES: CC(C)(C)O [tert-butyl alcohol]

Second part, the molecule before the results:

SMILES: COc1ccc(C(=O)c2ccccc2)c(O)c1 [2-Hydroxy-4-methoxybenzophenone]
concentration in plasma (Mouse): 45.1 ng/mL
concentration in plasma (Rat [1]): 293 ng/mL

SMILES: O=C(O)C(F)(F)C(F)(F)C(F)(F)C(F)(F)C(F)(F)C(F)(F)C(F)(F)F [Perfluorooctanoic acid]
concentration in liver (Rat [3]): 19500 ng/g
concentration in plasma (Rat [4]; 1 h): 2620 ng/mL
concentration in plasma (Rat [4]; 24 h): 86.7 ng/mL
concentration in liver (Rat [5]): 1430 ng/g
concentration in brain (Rat [6]): 1350 ng/g
concentration in liver (Rat [7]): 1700 ng/g
concentration in plasma (Rat [8]): 310 ng/mL
concentration in liver (Rat [9]): 10000 ng/g
concentration in brain (Rat [10]): 1290 ng/g

SMILES: O=S(=O)([O-])C(F)(F)C(F)(F)C(F)(F)C(F)(F)F.[K+] [Potassium Perfluorobutane Sulfonate]
concentration in plasma (Rat [11]): 3410 ng/mL
concentration in kidney (Rat [12]): 10500 ng/g
concentration in plasma (Rat [13]; 1 h): 14800 ng/mL
concentration in plasma (Rat [13]; 24 h): 603 ng/mL
concentration in plasma (Rat [14]; 5 min): 29400 ng/mL
concentration in plasma (Rat [14]; 3 h): 10200 ng/mL
concentration in brain (Rat [15]): 511 ng/g
